We go through 1 compound from publication PMC7729281 (Biochemistry, 2020).

Assay [1] has as its target T1, h15-LOX-1 (Homo sapiens, UniProt P16050).
T1 sequence (P16050 1-662): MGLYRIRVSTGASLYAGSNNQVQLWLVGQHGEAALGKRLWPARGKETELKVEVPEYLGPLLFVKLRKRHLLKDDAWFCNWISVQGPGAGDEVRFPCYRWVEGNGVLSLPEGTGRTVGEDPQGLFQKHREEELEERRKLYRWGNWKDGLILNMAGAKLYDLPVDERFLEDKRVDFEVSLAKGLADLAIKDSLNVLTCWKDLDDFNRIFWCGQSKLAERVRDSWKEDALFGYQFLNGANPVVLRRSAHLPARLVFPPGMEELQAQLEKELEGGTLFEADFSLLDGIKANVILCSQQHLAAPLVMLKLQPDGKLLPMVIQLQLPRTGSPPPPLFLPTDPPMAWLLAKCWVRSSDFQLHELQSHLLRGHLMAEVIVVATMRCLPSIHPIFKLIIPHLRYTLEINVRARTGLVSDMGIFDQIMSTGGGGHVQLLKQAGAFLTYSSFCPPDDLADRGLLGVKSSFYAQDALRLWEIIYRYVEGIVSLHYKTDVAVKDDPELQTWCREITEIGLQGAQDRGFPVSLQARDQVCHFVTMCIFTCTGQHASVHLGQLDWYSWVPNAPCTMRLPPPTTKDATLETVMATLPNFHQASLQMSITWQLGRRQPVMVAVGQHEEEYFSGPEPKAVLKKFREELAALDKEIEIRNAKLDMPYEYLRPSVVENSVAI
The assay is described as follows: Steady-state kinetics of h15-LOX-1.

Assay [2] addresses T1, h15-LOX-1. Description: Product analysis of h15-LOX-1 reactions. It is filed as biochemical. An outline of the steps: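 h15-LOX-1 (0.125 μM, pH 7.5) or h12-LOX (0.300 μM, pH 8.0) was reacted in 25 mM HEPES at room temperature under ambient O2. Substrates were 10 μM DHA for 1 min (monitored at 234 nm) or 1 μM 14S-HpDHA for 20 min (h15-LOX-1) or 1 h (h12-LOX) (monitored at 270 nm). Reactions were quenched with acetic acid, spiked with d5-maresin-1, extracted into DCM and background-subtracted against a no-enzyme control. Split samples were run with or without trimethyl phosphite reduction. Products were identified by C18 LC-MS/MS (qTOF), N = 3.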

The subject of a further assay is human platelets. The assay is described as follows: Collagen-stimulated platelet aggregation. It counts as cell-based. The note with it: ≥1 μM, 10 min incubation, collagen 0.25 μg/mL. An outline of the steps: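 Washed human platelets were isolated by serial centrifugation and resuspended in Tyrode's buffer at 3 × 10^8/mL. They were preincubated with test compound (1–10 μM) for 10 min at 37 °C, then stimulated with 0.25 μg/mL collagen while stirring at 1100 rpm. Maximum aggregation was read as the light-transmittance change, mean ± SEM of 3–5 independent experiments. Comparison versus vehicle used one-way ANOVA with Dunnett's test.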

Setting [3] is: h15-LOX-1 + substrate, 25 mM HEPES pH 7.5, RT.
The mark [4] stands for this setting: h15-LOX-1 + 1 μM 14S-HpDHA, 20 min, pH 7.5, ambient O2.

SMILES strings stand for the structures. Values joined by “and” are separate entries in the source; they are usually repeats but may differ in a detail not shown here. Equal values may be shown once.

On to `CC/C=C\C/C=C\C[C@@H](/C=C/C=C\C/C=C\C/C=C\CCC(=O)O)OO` [14S-HpDHA, 14S-hydroperoxy-4Z,7Z,10Z,12E,16Z,19Z-docosahexaenoic acid], for which, at h15-LOX-1 [1] (h15-LOX-1), the kcat worked out at 2e+06 ± 40000 M⁻¹ s⁻¹. Further, the “13S,14S-epoxy-DHA biosynthetic flux” value on h15-LOX-1 [1] (h15-LOX-1 + 14S-HpDHA, B.F. = kcat/KM * % product) worked out at 0.078. On h15-LOX-1 [1] (setting [3]), the Km was determined as 18 ± 1 µM and the kcat came out at 2.0 ± 0.04 s⁻¹. The “fold difference of kcat/KM” value on h15-LOX-1 [1] (h15-LOX-1, kcat/KM of enzyme with DHA set to 1 (Table 5)) was −3.2. In addition, the “kcat of h15-LOX-1 greater than that of h12-LOX” value at h15-LOX-1 [1] (substrate 14S-HpDHA) was about 10 fold. Moreover, on h15-LOX-1 [2] (setting [4]), the “product profile: 7S,14S-EZE-diHpDHA” value was 29% and 29 ± 6%; the “product profile: 13S,14S-epoxy-DHA (detected as 7S/R,14S-EEE-diHDHA)” value was 71% and 71 ± 6%; the “product profile: 14S,20-diHpDHA” value was under 1.0%. The “loss in 7S,14S-EZE-diHpDHA production at increased pH” value at h15-LOX-1 [2] (h15-LOX-1 + 14S-HpDHA, Figure S3) is 7 fold. Moreover, the “reduction in aggregation compared to vehicle control” value in the assay on human platelets is on record as over 90%.

As usually defined, the Km is the concentration of substrate that gives half-maximal velocity.
